rRNA inh HTS = reduced GFP signal of wild-type E. coli, primary screen, bacterial rRNA inhibitor project, GFP/RFP fluorescence, OD600, single point; E. coli WT GFP vs humanized-ribosome RFP mutants, 24 h; hits give low values; DMSO median 0, no signal -100; GFP signal change (wild-type ribosome), % (no concentration beside the values); actives 1.6% (n = 350,000); AID 720706, 2013;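 active means significant combined selectivity score with lowered wild-type GFP, culture density cut under 30%, mutant RFP and density less affected; inactive means any of these conditions unmet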
FN deposition inh = inhibitors of fibronectin matrix deposition, primary screen, AH1F cells, Alexa488-fibronectin fluorescence, plate reader; inhibition, % at 12.6 µM; actives 0.086% (n = 350,000); AH1F fibroblasts, overnight;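 active means mean inhibition across replicates of 30% or more, regardless of how many single replicates reach that level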
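Material: AH1F fibroblasts assembling fluorescent fibronectin matrix; amount: 10000 AH1F cells/well; medium: DMEM, 2% serum; reagent: Alexa488-fibronectin, 24 nM final in well; dosing: single compound dose, delivered by pin transfer; incubation: 1 h adhesion, overnight exposure; detection: fluorescence after three HBSS washes, excitation 485 nm, emission 525 nm; measure: fibronectin deposition inhibition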
SIRT5 block = SIRT5 desuccinylase inhibitors, primary screen, biochemical, fluorescence imaging, single point, set 5 | inhibition, % at 15 µM | Purified SirT5, succinyl-peptide AMC, trypsin-coupled fluorescence | actives 1.1% (n = 330,000); in the data active means inhibition above about 15%
Target sequence (Q9NXA8 whole entry, looked up): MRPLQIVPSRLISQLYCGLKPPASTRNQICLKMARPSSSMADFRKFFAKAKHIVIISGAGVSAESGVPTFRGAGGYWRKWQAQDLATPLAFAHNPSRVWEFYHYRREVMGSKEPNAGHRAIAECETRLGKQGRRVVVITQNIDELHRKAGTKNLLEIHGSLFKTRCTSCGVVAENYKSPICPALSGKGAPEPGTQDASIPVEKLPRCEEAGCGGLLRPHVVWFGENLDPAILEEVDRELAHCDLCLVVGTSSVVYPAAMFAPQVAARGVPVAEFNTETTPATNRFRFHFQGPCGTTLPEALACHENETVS
Statin myotox sup = suppressors of statin myotoxicity in C2C12 myotubes, primary screen, cell-based, single point, plate reader | C2C12 myotubes + simvastatin, ATP luminescence, 48 h; scaled: DMSO 0, geranylgeraniol control 100 | rescue of ATP level, % at 7.49 µM | actives 0.78% (n = 330,000);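 active means mean ATP rescue above about 67%, or every replicate alone reaching that limit, limit read from the data, passing the limit was not always enough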;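 further: myotubes were challenged with 10 µM simvastatin during compound exposure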
E-sel inducer = E-selectin induction in HUVECs, primary screen, imaging, HUVEC, immunofluorescence imaging, single point | P16581 | normalized: neutral wells 0, TNF-alpha wells 100 | activation, % at 7.58 µM | actives 0.37% (n = 260,000);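 active means mean E-selectin-positive cell signal at least 10% of the positive control, reached in at least 60% of replicates, without over 20% cell loss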
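Test system – human umbilical vein endothelial cells (HUVEC), E-selectin induction · Input – 3,000 HUVEC seeded per well · Buffer or medium – EGM-2, gelatin · Compound dosing – single-point compound dose · Detection – immunofluorescence imaging · Measure – percent E-selectin-positive cells · Controls – TNF-alpha high, DMSO low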
FGF22 binding-1 = binders of human FGF22 protein, primary screen, FGF22 synaptogenesis inhibitor project, biophysical, thermal shift, single point. Fibroblast growth factor 22 (Homo sapiens), Q9HCT0. recombinant FGF22 thermal shift, SYPRO orange fluorescence; percent of sucrose octasulfate shift, DMSO zero. activity (Tm shift, normalised), % at 9.99 µM. actives 1.5% (n = 340,000). AID 651658, 2012;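 active means mean Tm shift, scaled 0 neutral to 100 positive control, at about 1.3% or above, every replicate too, limit read from the data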
Target sequence (Q9HCT0 whole entry, looked up): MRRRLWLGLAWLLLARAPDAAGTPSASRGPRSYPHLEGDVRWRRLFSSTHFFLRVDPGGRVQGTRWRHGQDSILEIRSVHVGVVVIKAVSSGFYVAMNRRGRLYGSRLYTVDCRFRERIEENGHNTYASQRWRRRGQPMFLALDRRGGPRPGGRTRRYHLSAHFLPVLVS
FGF22 binding-2 = binders of human FGF22 protein, dose response, FGF22 synaptogenesis inhibitor project, biophysical, thermal shift, cherry-pick retest; shares compounds with FGF22 binding-1; recombinant FGF22 thermal shift, SYPRO orange fluorescence; thermal shift activity, °C (ΔTm) at 38 µM; actives 2% (n = 1,000);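 active means fitted rise in melting shift crosses a set limit at or below the top valid dose tested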
TSA no protein = compound-only thermal shift signal without protein, dose response, artefact control for FGF22 binder project, biochemical, cherry-picked samples, RT-PCR instrument; shares compounds with FGF22 binding-1; compound-only SYPRO orange thermal shift counter-screen, no protein; AC50, µM (doses to about 38 µM); actives 2% (n = 1,000);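 active means rising signal whose fitted curve reaches the 0.54 level within the top valid dose, showing a melting point, actives reach about 13 µM in these data; inactive means the rest, including activity in the opposite direction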; further: value is where the raw curve crosses a fixed level and not half-maximal
Hits are given with their value; – = inactive; · = not tested or not shown. A selection: hits, their analogues and other compounds. The true share with any hit is near 4%.

SMILES	rRNA inh HTS	FN deposition inh	SIRT5 block	Statin myotox sup	E-sel inducer	FGF22 binding-1	FGF22 binding-2	TSA no protein
C[C@@H]1CN([C@@H](C)CO)C(=O)c2cc(NC(=O)NC3CCCCC3)ccc2O[C@@H](C)CCCCO[C@@H]1CN(C)S(=O)(=O)c1cn(C)cn1	–	·	–	·	–	–	·	·
CC(=O)c1ccc(NS(=O)(=O)c2ccc(N)cc2)cc1	–	–	·	–	·	25.1	–	–
C/C=C/c1ccc([C@H]2[C@H](CO)N(C(C)=O)C23CN(S(C)(=O)=O)C3)cc1	–	·	–	·	–	–	·	·
CC(C)NC(=O)Nc1cccc2c1O[C@@H](CN(C)S(=O)(=O)c1ccccc1)[C@H](C)CN([C@H](C)CO)C2=O	–	·	–	–	–	–	·	·
Cc1ccc2nc(SCC(=O)N/N=C/c3ccco3)cc(C)c2c1	–	–	–	·	–	–	·	·
C[C@@H]1CN([C@H](C)CO)C(=O)c2cccc(NS(=O)(=O)c3ccc(Cl)cc3)c2O[C@H]1CN(C)S(=O)(=O)c1ccc(F)cc1	–	·	·	–	–	–	·	·
COc1ccc(C2CC(=O)N(CC(=O)NCC3CCCO3)c3ccccc3S2)cc1OC (centres undefined)	–	–	–	–	·	–	·	·
O=S(=O)(c1ccc(F)cc1)N1CC[C@@H]2[C@H](CO)Nc3ccc(-c4ccccc4F)cc3[C@@H]21	–	–	–	–	–	–	·	·
C[C@@H]1CN([C@@H](C)CO)C(=O)c2ccccc2-c2ccccc2CO[C@@H]1CN(C)C(=O)[C@H](Cc1ccccc1)N(C)C	–	–	·	·	·	·	·	·
C[C@H](CO)N1C[C@H](C)[C@@H](CN(C)C(=O)c2cccnc2)Oc2cc(C3=CCCC3)ccc2S1(=O)=O	–	–	–	–	–	–	·	·
O=C(N/N=C/c1ccncc1)c1cccc(N/N=C/c2ccncc2)c1	–	·	–	·	·	1.5	–	–
Fc1ccccc1CSc1ccc(-c2ccco2)nn1	–	–	–	·	–	–	·	·
N#C/C(=C\c1ccc(N2CCOCC2)c([N+](=O)[O-])c1)c1nc2ccccc2[nH]1	–	–	·	·	·	1.7	–	–
O=C(COC(=O)c1ccc(O)cc1)NCc1ccc2c(c1)OCO2	–	–	–	–	–	–	·	·
Oc1cc(O)cc(-c2cc3ccc(O)cc3o2)c1	·	·	·	–	·	2.1	–	–
COc1ccccc1-c1ccc2c(c1)O[C@@H](CN(C)S(=O)(=O)c1ccc(F)cc1)[C@H](C)CN([C@H](C)CO)S2(=O)=O	–	·	·	–	–	·	·	·
CCC(=O)NC[C@@H]1[C@@H](c2ccc(C3=CCCC3)cc2)[C@H](CO)N1C(=O)C1CC1	–	–	·	–	–	·	·	·
CO[C@@H](CN(C)S(=O)(=O)c1cccc(Cl)c1)[C@@H](C)CN([C@H](C)CO)S(=O)(=O)c1cccc(Cl)c1	–	–	–	–	–	1.6	–	–
COc1ccc(-c2csc(NC(=O)CN3C(=O)C4CCCCC4C3=O)n2)c(OC)c1 (centres undefined)	–	–	–	–	–	1.6	–	10µM
S=C(NCCN1CCOCC1)Nc1ccc(-c2nc3ccccc3[nH]2)cc1	-23.8	–	–	·	–	2.2	–	–
O=C(N/N=C/c1ccc(Cl)cc1)c1ccc2nc[nH]c2c1	–	·	·	–	–	2.5	–	–
Cc1cccc(N2C(=O)C(O)=C(C(=O)c3cccs3)C2c2cccc(Oc3ccccc3)c2)n1 (centres undefined)	·	–	–	·	·	–	·	·
COc1ccc(C(=O)NCC(=O)Nc2ccc(-c3ccccc3)cc2)cc1	–	–	–	–	·	–	·	·
C/C=C/c1ccc2c(c1)O[C@@H](CN(C)C(=O)Nc1cc(F)ccc1F)[C@@H](C)CN([C@H](C)CO)S2(=O)=O	–	·	–	–	–	1.3	–	–
CC(C)(CNCc1ccccc1)NS(=O)(=O)c1ccc(Cl)cc1	–	–	–	–	–	2.1	–	–
SMILES	rRNA inh HTS	FN deposition inh	SIRT5 block	Statin myotox sup	E-sel inducer	FGF22 binding-1	FGF22 binding-2	TSA no protein
O=C(Nc1nccs1)c1ccc(S(=O)(=O)NCc2cccs2)cc1	–	·	–	–	·	1.4	–	–
COc1ccc(CN(C)C[C@H]2OCCCC[C@@H](C)Oc3ccc(NS(=O)(=O)c4ccc(C)cc4)cc3C(=O)N([C@H](C)CO)C[C@H]2C)cc1	–	·	–	·	–	·	·	·
Brc1ccccc1/C=N/Nc1ccccn1	–	–	–	·	–	2.2	–	–
O=C(NN=Cc1ccc(O)cc1O)c1ccccc1NS(=O)(=O)c1cccs1	–	–	–	–	·	1.9	–	–
O=C1NCCOCc2cnnn2CC[C@H]1Cc1ccc(F)cc1	–	–	·	·	·	·	·	·
COc1ccc(S(=O)(=O)N(C)C[C@@H]2OCCCC[C@H](C)Oc3ccc(NC(=O)NC(C)C)cc3C(=O)N([C@@H](C)CO)C[C@H]2C)cc1	–	·	–	·	–	–	·	·
COc1ccc(NC(=O)COC(=O)Cc2c[nH]c3ccccc23)cc1Cl	–	–	–	–	–	1.7	–	–

Compound activity from PubChem BioAssay.
